What is called ED50 is the midpoint of the dose-response relation. Lower therefore signals an effect at a small dose. The MIC is the least concentration at which growth counts as inhibited. Low readings indicate greater potency, high ones weaker potency.

≈ marks a conversion by molar mass, not a printed value.

Holding throughout (type): functional
Experiment [1] has as its system Pseudomonas aeruginosa. The experiment can be described thus: Efficacy on systemic infections after oral administration in mice was determined against Pseudomonas aeruginosa HS-116. Put shortly: (§1)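 Mouse protection test using 4 groups of 10 mice. Mice were infected intraperitoneally with a bacterial suspension slightly above LD100. A single oral dose was given immediately after infection, with four doses, one per group, chosen from in vitro activity. Survival was scored after one week, and ED50 (total mg/kg protecting 50% of mice) was interpolated from group survival rates.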

The subject of a further experiment is Klebsiella pneumoniae. Kind of experiment: Minimum inhibitory concentration (MIC)preventing growth of Klebsiella pneumoniae.
The test system of the next experiment is Bacillus subtilis. Kind of experiment: Minimum inhibitory concentration (MIC) preventing growth of Bacillus subtilis.
The next experiment concerns Enterobacter cloacae. Kind of experiment: Minimum inhibitory concentration (MIC)preventing growth of Enterobacter cloacae.
Experiment [2] deals with Pseudomonas aeruginosa. The experiment can be described thus: Minimum inhibitory concentration (MIC)preventing growth of Pseudomonas aeruginosa.
The next experiment relates to Enterococcus faecalis. The experiment can be described thus: Minimum inhibitory concentration (MIC) preventing growth of Streptococcus faecalis ATCC 10541.
Experiment [3] deals with Staphylococcus aureus. Kind of experiment: Minimum inhibitory concentration (MIC) preventing growth of […].
Experiment [4] deals with Staphylococcus aureus. The experiment can be described thus: Efficacy on systemic infections after oral administration in mice was determined against […] HS-93. Put shortly: as §1
The subject of experiment [5] is Escherichia coli. The experiment can be described thus: Minimum inhibitory concentration (MIC)preventing growth of Escherichia coli.
In another experiment the test system is Bacillus cereus. The experiment can be described thus: Minimum inhibitory concentration (MIC) preventing growth of Bacillus cereus.
A further experiment concerns Morganella morganii. The experiment can be described thus: Minimum inhibitory concentration (MIC) preventing growth of Morganella morganii.
The subject of the next experiment is Proteus vulgaris. The experiment can be described thus: Minimum inhibitory concentration (MIC) preventing growth of Proteus vulgaris.
Experiment [6] relates to Escherichia coli. The experiment can be described thus: Efficacy on systemic infections after oral administration in mice was determined against Escherichia coli HM-42. Put shortly:
as §1

Experiment [7] concerns Staphylococcus epidermidis. Kind of experiment: Minimum inhibitory concentration (MIC) preventing growth of Staphylococcus epidermidis.

`O=C(O)c1cn(C2CC2)c2c(F)c(N3CC(O)C3)c(F)cc2c1=O`: the 50% effective dose (ED50) with Pseudomonas aeruginosa [1] came out at 61.3 mg/kg; in the experiment with Staphylococcus aureus [4] it was 29.7 mg/kg; in the experiment with Escherichia coli [6] it was 11.3 mg/kg. In addition, the MIC stood at 0.007 µg/mL (≈ 0.0208 µM) in the experiment on Klebsiella pneumoniae; 0.007 µg/mL (≈ 0.0208 µM) against Bacillus subtilis; 0.06 µg/mL (≈ 0.178 µM) in the experiment on Enterobacter cloacae; 2 µg/mL (≈ 5.95 µM) in the experiment with Pseudomonas aeruginosa [2]; 0.5 µg/mL (≈ 1.49 µM) against Enterococcus faecalis; 0.06 µg/mL (≈ 0.178 µM) with Staphylococcus aureus [3]. Moreover, the MIC amounted to 0.06 µg/mL (≈ 0.178 µM) against Escherichia coli [5]; 0.03 µg/mL (≈ 0.0892 µM) against Bacillus cereus; 0.06 µg/mL (≈ 0.178 µM) in the experiment with Morganella morganii; 0.06 µg/mL (≈ 0.178 µM) against Proteus vulgaris; 0.12 µg/mL (≈ 0.357 µM) in experiment [7].

With `CC1(n2cccc2)CN(c2c(F)cc3c(=O)c(C(=O)O)cn(C4CC4)c3c2F)C1`, the MIC came out at 0.25 µg/mL (≈ 0.626 µM) against Klebsiella pneumoniae; 0.015 µg/mL (≈ 0.0376 µM) against Bacillus subtilis; 2 µg/mL (≈ 5.01 µM) against Enterobacter cloacae; 8 µg/mL (≈ 20 µM) in the experiment on Pseudomonas aeruginosa [2]; 2 µg/mL (≈ 5.01 µM) against Enterococcus faecalis; 0.25 µg/mL (≈ 0.626 µM) against Staphylococcus aureus [3]. Moreover, the MIC with Escherichia coli [5] is 1 µg/mL (≈ 2.5 µM); against Bacillus cereus, 0.25 µg/mL (≈ 0.626 µM); against Morganella morganii, 1 µg/mL (≈ 2.5 µM); against Proteus vulgaris, 1 µg/mL (≈ 2.5 µM); in experiment [7], 0.25 µg/mL (≈ 0.626 µM).

For the molecule `N#CC1CN(c2c(F)cc3c(=O)c(C(=O)O)cn(C4CC4)c3c2F)C1`, the MIC is 0.5 µg/mL (≈ 1.45 µM) against Klebsiella pneumoniae; 0.06 µg/mL (≈ 0.174 µM) in the experiment on Bacillus subtilis; 1 µg/mL (≈ 2.9 µM) in the experiment on Enterobacter cloacae; 8 µg/mL (≈ 23.2 µM) against Pseudomonas aeruginosa [2]; 4 µg/mL (≈ 11.6 µM) against Enterococcus faecalis; 1 µg/mL (≈ 2.9 µM) against Staphylococcus aureus [3]. Also, the MIC in the experiment on Escherichia coli [5] was found to be 1 µg/mL (≈ 2.9 µM); with Bacillus cereus, 0.5 µg/mL (≈ 1.45 µM); in the experiment with Morganella morganii it was 1 µg/mL (≈ 2.9 µM); in the experiment on Proteus vulgaris, 1 µg/mL (≈ 2.9 µM); in experiment [7], 0.5 µg/mL (≈ 1.45 µM).

As to `CC1(CN)CN(c2c(F)cc3c(=O)c(C(=O)O)cn(C4CC4)c3c2F)C1`, the MIC against Klebsiella pneumoniae worked out at 0.25 µg/mL (≈ 0.688 µM); in the experiment with Bacillus subtilis, 0.25 µg/mL (≈ 0.688 µM); against Enterobacter cloacae, 0.5 µg/mL (≈ 1.38 µM); against Pseudomonas aeruginosa [2], 4 µg/mL (≈ 11 µM); against Enterococcus faecalis, 2 µg/mL (≈ 5.5 µM); in the experiment with Staphylococcus aureus [3], 1 µg/mL (≈ 2.75 µM). Besides, the minimum inhibitory concentration (MIC) with Escherichia coli [5] came to 0.5 µg/mL (≈ 1.38 µM); in the experiment with Bacillus cereus, 0.5 µg/mL (≈ 1.38 µM); against Morganella morganii, 3 µg/mL (≈ 8.26 µM); in the experiment on Proteus vulgaris it was 1 µg/mL (≈ 2.75 µM); in experiment [7] it was 0.5 µg/mL (≈ 1.38 µM).

Consider `CNC1CN(c2cc3c(cc2F)c(=O)c2c(=O)[nH]sc2n3C2CC2)C1`, for which the MIC against Klebsiella pneumoniae is 0.12 µg/mL (≈ 0.333 µM); against Bacillus subtilis, 0.03 µg/mL (≈ 0.0832 µM); with Enterobacter cloacae it was 0.12 µg/mL (≈ 0.333 µM); in the experiment with Pseudomonas aeruginosa [2], 0.5 µg/mL (≈ 1.39 µM); in the experiment with Enterococcus faecalis, 0.25 µg/mL (≈ 0.694 µM); in the experiment with Staphylococcus aureus [3], 0.12 µg/mL (≈ 0.333 µM). The MIC amounted to 0.03 µg/mL (≈ 0.0832 µM) in the experiment with Escherichia coli [5]; 0.12 µg/mL (≈ 0.333 µM) in the experiment on Bacillus cereus; 0.06 µg/mL (≈ 0.166 µM) in the experiment on Morganella morganii; 0.12 µg/mL (≈ 0.333 µM) against Proteus vulgaris; 0.12 µg/mL (≈ 0.333 µM) in experiment [7].

As for `O=C(O)c1cn(C2CC2)c2c(F)c(N3CC(N4CCCC4)C3)c(F)cc2c1=O`, the MIC in the experiment on Klebsiella pneumoniae is 0.12 µg/mL (≈ 0.308 µM); against Bacillus subtilis, 0.06 µg/mL (≈ 0.154 µM); against Enterobacter cloacae, 0.06 µg/mL (≈ 0.154 µM); in the experiment with Pseudomonas aeruginosa [2] it was 2 µg/mL (≈ 5.14 µM); against Enterococcus faecalis, 0.5 µg/mL (≈ 1.28 µM); with Staphylococcus aureus [3], 0.12 µg/mL (≈ 0.308 µM). In addition, the minimal inhibitory concentration (MIC) is 0.06 µg/mL (≈ 0.154 µM) against Escherichia coli [5]; 0.12 µg/mL (≈ 0.308 µM) against Bacillus cereus; 0.12 µg/mL (≈ 0.308 µM) against Morganella morganii; 0.25 µg/mL (≈ 0.642 µM) in the experiment on Proteus vulgaris; 0.12 µg/mL (≈ 0.308 µM) in experiment [7].

For the molecule `O=C(O)c1cn(C2CC2)c2c(F)c(N3CC(C(=O)O)C3)c(F)cc2c1=O`, the MIC against Klebsiella pneumoniae, against Bacillus subtilis, in the experiment on Enterobacter cloacae, in the experiment with Pseudomonas aeruginosa [2], in the experiment with Enterococcus faecalis and with Staphylococcus aureus [3] was more than 16 µg/mL throughout. For the same molecule, the minimal inhibitory concentration (MIC) (against Escherichia coli [5]; with Bacillus cereus; against Morganella morganii; against Proteus vulgaris; in experiment [7]) was more than 16 µg/mL in each case.

Source of the values: ChEMBL document CHEMBL1126625, “7-Azetidinylquinolones as antibacterial agents. Synthesis and structure-activity relationships” (J Med Chem, 1993).
